Eight compounds from ChEMBL document CHEMBL3397023, “Synthesis and evaluation of multi-functional NO-donor/insulin-secretagogue derivatives for the treatment of type II diabetes and its cardiovascular complications” (Bioorg Med Chem, 2015) can be followed below.

The structures appear in SMILES notation. pIC50: −log10 of the molar value. Activity calls are given as the source filed them. The calls are words filed in the database; no cut-off is given here.

For experiment [1], the system named is Rattus norvegicus. Nature of the experiment: Hypoglycemic activity in STZ-treated Wistar rat diabetic model at 50 mg/kg, ip after 10 mins treated with 1 g/kg, ip glucose. The format is functional, organism-based. Also noted: dose 50 mg/kg. The essentials:
(§1)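 Male Wistar rats (250–300 g) made diabetic with streptozotocin 50 mg/kg ip (fasting glycemia 100–150 mg/dl at day 4), fasted 24 h, then dosed ip. Glucose 1 g/kg ip was given 10 min later. Blood glucose was read by tail puncture with a glucometer at 0, 15, 30, 45, 60, 90 and 120 min, and AUC was calculated. Vehicle normoglycemic rats served as reference.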

In experiment [2] the test system is Aorta. Description: Maximal vasorelaxant activity in Wistar rat endothelium-denuded aortic ring assessed as reduction of KCl-induced contraction at 30 uM relative to control. Type of experiment: functional. The gist of the method:
(§2)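 Rat aortic rings were pre-contracted with KCl 30 mM and exposed to cumulative test concentrations. Potency: pIC50, the negative log of the concentration halving KCl-induced tone. Efficacy: Emax, the maximal relaxation at the highest concentration tested. Both given as mean ± SEM.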

Experiment [3] has as its system Aorta. Nature of the experiment: Vasorelaxant activity in Wistar rat endothelium-denuded aortic ring assessed as reduction of KCl-induced contraction. Type of experiment: functional, tissue-based. The gist of the method: as §2
The subject of experiment [4] is Rattus norvegicus. Description: Cardio-protective anti-ischemic activity in STZ-treated Wistar rat heart assessed as reduction in ischemic area at 18.2 mg/kg, ip for 7 days followed by treatment hearts submitted to 30 mins ischemia measured after 120 mins of reperfusion. Type of experiment: functional, organism-based. More on the design: dose 18.2 mg/kg. The gist of the method:
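STZ-diabetic male Wistar rats (50 mg/kg ip; fasting glycemia 100–150 mg/dl) dosed ip daily for 7 days from day 11, with vehicle normoglycemic rats as reference. Langendorff hearts: 30 min equilibration, 30 min ischemia, 120 min reperfusion. Then 2 mm left-ventricle slices were stained with triphenyltetrazolium chloride, and damaged area was measured by planimetry as % of whole area. Mean ± SEM.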

Experiment [5] deals with Rattus norvegicus. Nature of the experiment: Cardio-protective anti-ischemic activity in STZ-treated Wistar rat heart assessed as recovery of functional parameter at 18.2 mg/kg, ip for 7 days followed by treatment hearts submitted to 30 mins ischemia measured after 120 mins of reperfusion. Type of experiment: organism-based. Also noted: dose 18.2 mg/kg. The essentials:
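Male Wistar rats (250–300 g) given streptozotocin 50 mg/kg ip; those with fasting glycemia 100–150 mg/dl at day 4 were used. From day 11, daily ip dosing for 7 days, with vehicle-treated normoglycemic rats as reference. Hearts were taken under heparin and pentobarbital, Langendorff-perfused, equilibrated 30 min, then 30 min ischemia and 120 min reperfusion. Read-out: RPP recovery %, mean ± SEM.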

In experiment [6] the test system is Rattus norvegicus. Nature of the experiment: Hypoglycemic activity in STZ-treated Wistar rat diabetic model at 75.8 mg/kg, ip after 10 mins treated with 1 g/kg, ip glucose. The format is functional, organism-based. More on the design: dose 75.8 mg/kg. The gist of the method: as §1

For the compound `CC(C)[C@H]1CC[C@H](C(=O)N[C@H](Cc2ccccc2)C(=O)O)CC1`, the outcome in the experiment on Rattus norvegicus [1] was Active.

The Emax is the greatest response seen or fitted, relative to the assay's reference. The pIC50 is −log10 of the IC50, conventionally taken in molar units. For the compound `CC(C)[C@H]1CC[C@H](C(=O)N[C@H](Cc2ccccc2)C(=O)OCc2ccc(CO[N+](=O)[O-])cc2)CC1`, in the experiment with Aorta [2], the Emax at 30 µM turned out to be 93%. For the same compound, the pIC50 with Aorta [3] is 5.30. Further, the outcome in the experiment with Rattus norvegicus [4], in the experiment on Rattus norvegicus [5] and in the experiment with Rattus norvegicus [6] was Active.

As to `CCOc1cc(CC(=O)N[C@@H](CC(C)C)c2ccccc2N2CCCCC2)ccc1C(=O)OCc1cccc(C(C)O[N+](=O)[O-])c1` (stereo partly specified), the Emax at 30 µM in the experiment on Aorta [2] came out at 26%.

For `CCOc1cc(CC(=O)N[C@@H](CC(C)C)c2ccccc2N2CCCCC2)ccc1C(=O)OCc1cccc(CO[N+](=O)[O-])c1`, the Emax at 30 µM in the experiment with Aorta [2] worked out at 79%. The pIC50 with Aorta [3] is 4.88.

Regarding `CC(C)[C@H]1CC[C@H](C(=O)N[C@H](Cc2ccccc2)C(=O)OCc2cccc(CO[N+](=O)[O-])c2)CC1`, the Emax at 30 µM with Aorta [2] is 45%.

`CC(O[N+](=O)[O-])c1ccc(COC(=O)[C@@H](Cc2ccccc2)NC(=O)[C@H]2CC[C@H](C(C)C)CC2)cc1` (stereo partly specified): in the experiment on Aorta [2], the Emax at 30 µM is 58%. In addition, in the experiment on Aorta [3], the pIC50 was 4.63.

With `CCOc1cc(CC(=O)N[C@@H](CC(C)C)c2ccccc2N2CCCCC2)ccc1C(=O)OCc1ccc(CO[N+](=O)[O-])cc1`, the Emax at 30 µM in the experiment with Aorta [2] stood at 94%. For the same compound, in the experiment on Aorta [3], the pIC50 was 5.09.

As for `CCOc1cc(CC(=O)N[C@@H](CC(C)C)c2ccccc2N2CCCCC2)ccc1C(=O)OCc1ccc(C(C)O[N+](=O)[O-])cc1` (stereo partly specified), the Emax at 30 µM in the experiment with Aorta [2] was determined as 84%. Also, the pIC50 with Aorta [3] is 5.30.
